According to ChEMBL document CHEMBL1124538, “Mono and bis(bioreductive) alkylating agents: synthesis and antitumor activities in a B16 melanoma model” (J Med Chem, 1989):
“And” between values parts separate entries of the source, which are not always exact repeats. Equal entries are not always repeated.

How the values were obtained:
[1] = test system: B16; assay: (§1) Percent B16 melanoma growth inhibition at dose 10 mg/kg in mice; type: functional, Mus musculus; settings: for inhibition in vivo at 10 mg/kg: Mus musculus, B16, dose 10 mg/kg; for Inhibition: dose 10 mg/kg
Outline: (§2)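 B16 brei (1:10 w/v in HBSS, 0.5 mL) was implanted sc into female BDF1 mice. Mice got ip doses for 9 consecutive days after the tumor became palpable, in saline, 0.3% Klucel or 0.33% Klucel/NaHCO3. Serial tumor diameters were measured. Inhibition = 100 − [(change in average tumor diameter, treated/control) × 100]; active if ≥25%.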

[2] = test system: Mus musculus; assay: (§3) Antitumor efficacy against subcutaneously implanted B16 melanoma tumor in BDF1 hybrid mice, administered intraperitoneally with 10 mg/kg of compound; type: functional
Outline: (§4)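 Female BDF1 mice received 0.5 mL B16 tumor brei sc into the shaved dorsoscapular area; the brei was a 1:10 w/v dilution in HBSS from tumor passaged sc in C57BL/6 mice. Dosing was ip for 9 consecutive days once the tumor was palpable, in saline, 0.3% Klucel or 0.33% Klucel/NaHCO3. Mice were observed daily for up to 120 days. %T/C is median survival treated/control (NCI Instruction 14); active if ≥140.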

[3] = test system: Mus musculus; assay: Antitumor efficacy against subcutaneously implanted B16 melanoma tumor in BDF1 hybrid mice, administered intraperitoneally with 20 mg/kg of compound; type: functional; outline: as §4
[4] = test system: B16; assay: Percent B16 melanoma growth inhibition at dose 20 mg/kg in mice; type: functional, Mus musculus; settings: for inhibition in vivo at 20 mg/kg: Mus musculus, B16, dose 20 mg/kg; outline: as §2
[5] = test system: Mus musculus; assay: as §1; type: functional; settings: B16, dose 10 mg/kg; outline: as §2
[6] = test system: Mus musculus; assay: Antitumor efficacy against subcutaneously implanted B16 melanoma tumor in BDF1 hybrid mice, administered intraperitoneally with 4 mg/kg of compound; type: functional; outline: as §4
[7] = test system: Mus musculus; assay: Compound was tested for increase in life span of P388 leukemia bearing mice at dose of 5 mg/Kg; Did nto increase significantly; type: functional, organism-based
[8] = test system: Mus musculus; assay: Compound was tested for increase in life span of P388 leukemia bearing mice at dose of 20 mg/Kg; Showed Toxicity, and weight loss; type: organism-based; settings: in vivo
[9] = test system: B16; assay: Percent B16 melanoma growth inhibition at dose 4 mg/kg in mice; type: functional; settings: Mus musculus; outline: as §2
[10] = test system: Mus musculus; assay: Compound was tested for increase in life span of P388 leukemia bearing mice at dose of 10 mg/Kg; Did nto increase significantly; type: functional, organism-based
[11] = test system: Mus musculus; assay: Compound was tested for increase in life span of P388 leukemia bearing mice at dose of 40 mg/Kg; Showed Toxicity, and weight loss; type: organism-based; settings: in vivo
[12] = test system: B16; assay: as §3; type: functional, Mus musculus; outline: as §4

SMILES	inhibition in vivo at 10 mg/kg [1]	T/C [2]	inhibition in vivo at 20 mg/kg [4]	also measured
CC(=O)OCC1=CC(=O)C=C(COC(C)=O)C1=O	13%	100%		
O=C(O)CCC(=O)OCC1=CC(=O)C(COC(=O)CCC(=O)O)=CC1=O	38%			Inhibition [1]: 19%; T/C ([2]; 10 mg/kg): 115% and 111%
CC(=O)OCC1=CC(=O)C(CCC2=CC(=O)C(COC(C)=O)=CC2=O)=CC1=O	16%	129%		
COC1=CC(=O)C(COC(C)=O)=CC1=O	0%	110%		
O=C1C=C(CO)C(=O)C(CO)=C1	19%	90%	36%	T/C [3]: 171%
O=C1C=C(CBr)C(=O)C=C1CBr	20%			Inhibition [1]: 30%; T/C ([2]; 10 mg/kg): 140% and 118%
O=C1C=C(CCl)C(=O)C=C1CCl		104%		inhibition in vivo at 10 mg/kg [5]: 4%
O=C1C=C(CBr)C(=O)C(CBr)=C1	24%	105%		
CC(=O)OCC1=CC(=O)C=CC1=O			63%	T/C [6]: 144%; T/C [3]: 142%; Increase in life-span [7]: Did nto increase significantly; Increase in life-span [8]: Did nto increase significantly; inhibition in vivo at 4 mg/kg [9]: 31%; Increase in life-span [10]: Did nto increase significantly; Increase in life-span [11]: Did nto increase significantly
O=C(O)CCC(=O)OCC1=CC(=O)C(CCC2=CC(=O)C(COC(=O)CCC(=O)O)=CC2=O)=CC1=O				T/C ([2]; 10 mg/kg): 123% and 106%
O=C1C=C(COC(=O)CCC(=O)O)C(=O)C(COC(=O)CCC(=O)O)=C1			23%	T/C ([3]; 20 mg/kg): 110% and 130%; Inhibition ([4]; dose 20 mg/kg): 29%
O=C1C=CC(=O)C(COC(=O)CCC(=O)O)=C1	27%	164%	19%	T/C [3]: 115%; Inhibition [1]: 32%; T/C [12]: 130%
O=C1C=C(CCC2=CC(=O)C(CBr)=CC2=O)C(=O)C=C1CBr	16%	102%		
